Measured values published in the array DNA melting data of Ke et al. (doi:10.1101/2024.01.08.574731).

Key:
[1] = folding enthalpy; higher = less favourable; fluorescence melt of hairpins on a sequencing array, two-state fit; conditions: sodium 0.088 M
Summary of the method: (§1)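 Cy3 fluorescence of library hairpins on a sequenced MiSeq flow cell, with annealed Cy3 and quencher oligos, was imaged in 50 mM Na-HEPES pH 8.0, 25 mM NaCl in 2.5 °C steps up to 60 °C. Signals were normalised to pre-quench Cy3 and to control variants. Melting temperature and folding enthalpy came from bootstrapped two-state fits, inverse-variance combined over four replicates. Fitted temperatures were raised by 9.35 °C to match UV melts.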

[2] = melting temperature; fluorescence melt of hairpins on a sequencing array, two-state fit, raised by 9.35 °C to match UV melts; conditions: sodium 0.088 M
Summary of the method: as §1

Sequence | folding enthalpy [1] | Tm [2]
GATCCTAGGGAGGATC ((((((....)))))) | -29.6 kcal/mol | 51.8 °C
GATCCTATCCAGGATC ((((((....)))))) | -33.8 kcal/mol | 53 °C
GATCCTATCTAGGATC ((((((....)))))) | -37.3 kcal/mol | 52.7 °C
GATCCTATGCAGGATC ((((((....)))))) | -35.2 kcal/mol | 53 °C
GATCCTATTAAGGATC ((((((....)))))) | -44.9 kcal/mol | 52.2 °C
GATCCTCACTAGGATC ((((((....)))))) | -35.1 kcal/mol | 51.7 °C
GATCCTCAGAGGATC ((((((...)))))) | -31.6 kcal/mol | 52.1 °C
GATCCTCATAGGATC ((((((...)))))) | -37.4 kcal/mol | 53.1 °C
GATCCTCATTAGGATC ((((((....)))))) | -33.8 kcal/mol | 51.1 °C
GATCCTCCAGAGGATC ((((((....)))))) | -35.5 kcal/mol | 55.5 °C
GATCCTCGTCAGGATC ((((((....)))))) | -25.1 kcal/mol | 50.8 °C
GATCCTCTCAAGGATC ((((((....)))))) | -39.9 kcal/mol | 53.2 °C
GATCCTCTCAGGATC ((((((...)))))) | -36.4 kcal/mol | 55 °C
GATCCTCTGAGGATC ((((((...)))))) | -33 kcal/mol | 51.9 °C
GATCCTCTGCAGGATC ((((((....)))))) | -37 kcal/mol | 50.7 °C
GATCCTCTTCAGGATC ((((((....)))))) | -38.2 kcal/mol | 51.3 °C
GATCCTGAACAGGATC ((((((....)))))) | -38.4 kcal/mol | 59.9 °C
GATCCTGACCAGGATC ((((((....)))))) | -45.1 kcal/mol | 56.5 °C
GATCCTGATAAGGATC ((((((....)))))) | -37 kcal/mol | 64.4 °C
GATCCTGCAAGGATC ((((((...)))))) | -39.6 kcal/mol | 68.5 °C
GATCCTGCACAGGATC ((((((....)))))) | -47.2 kcal/mol | 58.9 °C
GATCCTGCATAGGATC ((((((....)))))) | -43.4 kcal/mol | 60.9 °C
GATCCTGCCCAGGATC ((((((....)))))) | -49.4 kcal/mol | 57 °C
GATCCTGCCGAGGATC ((((((....)))))) | -32.1 kcal/mol | 53 °C

Sequence | folding enthalpy [1] | Tm [2]
GATCCTGCCTAGGATC ((((((....)))))) | -43.7 kcal/mol | 54.7 °C
GATCCTGCGCAGGATC ((((((....)))))) | -53 kcal/mol | 59.3 °C
GATCCTGCTCAGGATC ((((((....)))))) | -48.1 kcal/mol | 55.2 °C
GATCCTGGAAACGGGATC (((((.(....).))))) | -42.8 kcal/mol | 50.9 °C
GATCCTGGATAGGATC ((((((....)))))) | -39 kcal/mol | 57.5 °C
GATCCTGGGGAGGATC ((((((....)))))) | -36.8 kcal/mol | 51 °C
GATCCTGTAAAGGATC ((((((....)))))) | -39.6 kcal/mol | 60.5 °C
GATCCTGTCAAGGATC ((((((....)))))) | -42.7 kcal/mol | 64.9 °C
GATCCTGTGCAGGATC ((((((....)))))) | -43.2 kcal/mol | 55 °C
GATCCTGTGGAGGATC ((((((....)))))) | -31.8 kcal/mol | 51.8 °C
GATCCTTAAAGGATC ((((((...)))))) | -33.7 kcal/mol | 51.7 °C
GATCCTTACAAGGATC ((((((....)))))) | -38.1 kcal/mol | 54.2 °C
GATCCTTAGGAGGATC ((((((....)))))) | -39.2 kcal/mol | 51 °C
GATCCTTATCAGGATC ((((((....)))))) | -33.2 kcal/mol | 51 °C
GATCCTTCCCAGGATC ((((((....)))))) | -36.9 kcal/mol | 52 °C
GATCCTTCGGAGGATC ((((((....)))))) | -38.2 kcal/mol | 52.3 °C
GATCCTTGCAAGGATC ((((((....)))))) | -41 kcal/mol | 55.4 °C
GATCCTTGCTAGGATC ((((((....)))))) | -35.7 kcal/mol | 53.7 °C
GATCCTTGGAAGGATC ((((((....)))))) | -32.1 kcal/mol | 52.2 °C
GATCCTTGTAAGGATC ((((((....)))))) | -42.3 kcal/mol | 55.6 °C
GATCCTTTCCAGGATC ((((((....)))))) | -46.1 kcal/mol | 51.7 °C
GATCCTTTCGAGGATC ((((((....)))))) | -38.7 kcal/mol | 53.8 °C
GATCCTTTGCAGGATC ((((((....)))))) | -30.6 kcal/mol | 52 °C
GATCGAAAACTCGATC ((((((....)))))) | -30.3 kcal/mol | 47.2 °C

Sequence | folding enthalpy [1] | Tm [2]
GATCGAAAATTCGATC ((((((....)))))) | -33.9 kcal/mol | 50 °C
GATCGAAACTCGATC ((((((...)))))) | -30.4 kcal/mol | 50.2 °C
GATCGAAACTTCGATC ((((((....)))))) | -33.9 kcal/mol | 53.5 °C
GATCGAAATTTCGATC ((((((....)))))) | -41.2 kcal/mol | 53.7 °C
GATCGAACCATCGATC ((((((....)))))) | -41.6 kcal/mol | 50.4 °C
GATCGAACCGTCGATC ((((((....)))))) | -37 kcal/mol | 49.5 °C
GATCGAACTATCGATC ((((((....)))))) | -43.8 kcal/mol | 50.3 °C
GATCGAACTCTCGATC ((((((....)))))) | -35.6 kcal/mol | 49.7 °C
GATCGAAGCATCGATC ((((((....)))))) | -35.8 kcal/mol | 51.2 °C
GATCGAATAGTCGATC ((((((....)))))) | -34.8 kcal/mol | 48.8 °C
GATCGAATCCTCGATC ((((((....)))))) | -41.1 kcal/mol | 50.6 °C
GATCGAATCTCGATC ((((((...)))))) | -38.2 kcal/mol | 51 °C
GATCGACAACTCGATC ((((((....)))))) | -33.8 kcal/mol | 48.5 °C
GATCGACAATTCGATC ((((((....)))))) | -42.5 kcal/mol | 49.2 °C
GATCGACACATCGATC ((((((....)))))) | -38.5 kcal/mol | 52.4 °C
GATCGACACCTCGATC ((((((....)))))) | -44.7 kcal/mol | 52.5 °C
GATCGACAGTCGATC ((((((...)))))) | -40.4 kcal/mol | 49.8 °C
GATCGACAGTTCGATC ((((((....)))))) | -44.4 kcal/mol | 49.2 °C
GATCGACCATCGATC ((((((...)))))) | -32.2 kcal/mol | 49.6 °C
GATCGACCATTCGATC ((((((....)))))) | -39.6 kcal/mol | 50.1 °C
GATCGACCCTCGATC ((((((...)))))) | -39.1 kcal/mol | 51.7 °C
GATCGACCCTTCGATC ((((((....)))))) | -45.1 kcal/mol | 53.4 °C
GATCGACGAAAGTCATC (((.(((....)))))) | -12.7 kcal/mol | 33.1 °C
GATCGACGACTCGATC ((((((....)))))) | -36.3 kcal/mol | 48.7 °C

Sequence | folding enthalpy [1] | Tm [2]
GATCGACGCGTCGATC ((((((....)))))) | -52.3 kcal/mol | 68.2 °C
GATCGACGCTTCGATC ((((((....)))))) | -40.6 kcal/mol | 53.3 °C
GATCGACGGATCGATC ((((((....)))))) | -29 kcal/mol | 51.1 °C
GATCGACGGTCGATC ((((((...)))))) | -43.7 kcal/mol | 51.2 °C
GATCGACGTATCGATC ((((((....)))))) | -56.4 kcal/mol | 51.2 °C
GATCGACTAGTCGATC ((((((....)))))) | -45.6 kcal/mol | 63.7 °C
GATCGACTATTCGATC ((((((....)))))) | -38.4 kcal/mol | 50.5 °C
GATCGACTTATCGATC ((((((....)))))) | -44.6 kcal/mol | 51 °C
GATCGACTTGTCGATC ((((((....)))))) | -43.2 kcal/mol | 68.3 °C
GATCGAGACATCGATC ((((((....)))))) | -38.9 kcal/mol | 58.8 °C
GATCGAGACCTCGATC ((((((....)))))) | -44.3 kcal/mol | 56.7 °C
GATCGAGACGTCGATC ((((((....)))))) | -37.3 kcal/mol | 57.2 °C
GATCGAGAGTCGATC ((((((...)))))) | -29.7 kcal/mol | 49.4 °C
GATCGAGATCTCGATC ((((((....)))))) | -50.6 kcal/mol | 55.7 °C
GATCGAGCAATCGATC ((((((....)))))) | -39.7 kcal/mol | 57.7 °C
GATCGAGCTATCGATC ((((((....)))))) | -43.4 kcal/mol | 58.4 °C
GATCGAGGAAACTCGATC (((((((....))))))) | -44.5 kcal/mol | 62.7 °C
GATCGAGGAAACTCGGTC ((.((((....)))).)) | -30.4 kcal/mol | 50.5 °C
GATCGAGGAATCGATC ((((((....)))))) | -33.2 kcal/mol | 55.9 °C
GATCGAGGGGTCGATC ((((((....)))))) | -4.35 kcal/mol | 45.6 °C
GATCGAGGGTCGATC ((((((...)))))) | -32.3 kcal/mol | 51 °C
GATCGAGTACTCGATC ((((((....)))))) | -43.4 kcal/mol | 58.8 °C
GATCGAGTATTCGATC ((((((....)))))) | -40 kcal/mol | 59.2 °C
GATCGAGTCTCGATC ((((((...)))))) | -39.2 kcal/mol | 53.2 °C
